Converted amounts (≈) assume the structure as drawn. The source made the active and inactive calls. The rule behind the calls is not given here.
Columns and labels:
[1] = Cytotoxicity against human MT4 cells; type: cell-based
[2] = test system: Vesicular stomatitis virus; assay: Antiviral activity against Vesicular stomatitis virus ATCC VR 1540 infected in African green monkey Vero 76 cells assessed as reduction of virus-plaque formation after 2 days by crystal violet staining; type: functional, organism-based; details: ATCC VR 1540, Vero, 48 h
[3] = test system: Human immunodeficiency virus 1; assay: Antiviral activity against HIV1 3B infected in human MT4 cells assessed as protection against virus-induced cytopathogenicity by MTT assay; type: functional, organism-based; details: Human immunodeficiency virus 1, 3B
[4] = Cytotoxicity against BHK cells assessed as cell viability after 48 to 96 hrs by MTT assay; type: cell-based, Mesocricetus auratus; details: hamster
Yellow fever virus = assay: Antiviral activity against Yellow fever virus 17D infected in BHK cells assessed as protection against virus-induced cytopathogenicity after 3 to 4 days by MTT assay; type: functional, cell-based
Poliovirus 1 = assay: Antiviral activity against Poliovirus type 1 ATCC VR-1562 infected in African green monkey Vero 76 cells assessed as reduction of virus-plaque formation after 2 days by crystal violet staining; type: functional, organism-based; details: Enterovirus C, ATCC VR-1562, Vero, 48 h
Human alphaherpesvirus 1 = assay: Antiviral activity against Human herpesvirus 1 KOS ATCC VR-1493 infected in African green monkey Vero 76 cells assessed as reduction of virus-plaque formation after 3 days by crystal violet staining; type: functional, organism-based; details: Human alphaherpesvirus 1, KOS ATCC VR1493, Vero, 72 h
Procedure, shortened: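 Plaque reduction: Vero-76 at 2x10^5 cells/well grown to confluent monolayers, infected 2 h at 50–100 PFU/well; after removing unadsorbed virus, overlay of D-MEM, 1% inactivated FBS, 0.75% methylcellulose with or without serial compound dilutions; 3 days at 37°C, fixed and stained with crystal violet in 50% ethanol, plaques counted; EC50 by linear regression.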

Staphylococcus aureus [5] = assay: Antimicrobial activity against Staphylococcus aureus ATCC 25923 at 400 ug after 18 hrs by disc-diffusion method; type: functional; details: ATCC 25923, 18 h, read-out: IZ
Procedure, shortened: (§1)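 Disc diffusion on Mueller-Hinton II agar per CLSI; 9 mm paper discs loaded with 400 µg compound from DMSO solution, dried, placed on agar; growth inhibition zone diameter read after 18 h at 35°C.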

Staphylococcus aureus [6] = assay: Antimicrobial activity against Staphylococcus aureus ATCC 6538 at 400 ug after 18 hrs by disc-diffusion method; type: functional; details: ATCC 6538, 18 h, read-out: IZ; procedure, shortened: as §1
[7] = test system: Staphylococcus epidermidis; assay: Antimicrobial activity against Staphylococcus epidermidis ATCC 12228 at 400 ug after 18 hrs by disc-diffusion method; type: functional; details: for zone of inhibition at 400 µg/disc: ATCC 12228, 18 h, read-out: IZ; procedure, shortened: as §1
Bacillus cereus = assay: Antimicrobial activity against Bacillus cereus ATCC 11778 at 400 ug after 18 hrs by disc-diffusion method; type: functional; details: ATCC 11778, 18 h, read-out: IZ; procedure, shortened: as §1
Enterococcus hirae = assay: Antimicrobial activity against Enterococcus hirae ATCC 10541 at 400 ug after 18 hrs by disc-diffusion method; type: functional; details: for zone of inhibition at 400 µg/disc: ATCC 10541, 18 h, read-out: IZ; procedure, shortened: as §1
Micrococcus luteus [8] = assay: Antimicrobial activity against Micrococcus luteus ATCC 10240 at 400 ug after 18 hrs by disc-diffusion method; type: functional; details: for zone of inhibition at 400 µg/disc: ATCC 10240, 18 h, read-out: IZ; procedure, shortened: as §1
Micrococcus luteus [9] = assay: Antimicrobial activity against Micrococcus luteus ATCC 9341 at 400 ug after 18 hrs by disc-diffusion method; type: functional; details: for zone of inhibition at 400 µg/disc: ATCC 9341, 18 h, read-out: IZ; procedure, shortened: as §1
Staphylococcus aureus [10] = assay: Antimicrobial activity against Staphylococcus aureus NCTC 4163 after 18 hrs by twofold serial microdilution method; type: functional; details: NCTC 4163, 18 h
Staphylococcus aureus [11] = assay: Antimicrobial activity against Staphylococcus aureus ATCC 29213 after 18 hrs by twofold serial microdilution method; type: functional; details: ATCC 29213, 18 h
[12] = test system: Staphylococcus epidermidis; assay: Antimicrobial activity against Staphylococcus epidermidis ATCC 35984 after 18 hrs by twofold serial microdilution method; type: functional; details: ATCC 35984, 18 h
Staphylococcus aureus [13] = assay: Antimicrobial activity against hospital methicillin-resistant Staphylococcus aureus 53/05 after 18 hrs by twofold serial microdilution method; type: functional; details: 53/05, 18 h
Procedure, shortened: (§2)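 Twofold serial microdilution in Mueller-Hinton broth. Compound stock was made in DMSO and diluted in sterile water. Tested range was 0.125–512 µg/mL. Final inoculum was 10^5 CFU/mL. Plates were incubated 18 h at 35 °C. MIC is the lowest concentration preventing visible growth.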

Staphylococcus aureus [14] = assay: Antimicrobial activity against hospital methicillin-resistant Staphylococcus aureus 54/05 after 18 hrs by twofold serial microdilution method; type: functional; details: 54/05, 18 h; procedure, shortened: as §2
Staphylococcus aureus [15] = assay: Antimicrobial activity against hospital methicillin-resistant Staphylococcus aureus 57/05 after 18 hrs by twofold serial microdilution method; type: functional; details: 57/05, 18 h; procedure, shortened: as §2
Staphylococcus aureus [16] = assay: Antimicrobial activity against hospital methicillin-resistant Staphylococcus aureus 79/05 after 18 hrs by twofold serial microdilution method; type: functional; details: 79/05, 18 h; procedure, shortened: as §2
Staphylococcus aureus [17] = assay: Antimicrobial activity against hospital methicillin-resistant Staphylococcus aureus 522/11 after 18 hrs by twofold serial microdilution method; type: functional; details: 522/11, 18 h; procedure, shortened: as §2
Staphylococcus aureus [18] = assay: Antimicrobial activity against hospital methicillin-resistant Staphylococcus aureus 573/11 after 18 hrs by twofold serial microdilution method; type: functional; details: 573/11, 18 h; procedure, shortened: as §2
[19] = test system: Staphylococcus epidermidis; assay: Antimicrobial activity against hospital methicillin-resistant Staphylococcus epidermidis 16/04 after 18 hrs by twofold serial microdilution method; type: functional; details: 16/04, 18 h; procedure, shortened: as §2
Staphylococcus aureus [20] = assay: Ratio of ciprofloxacin MIC to compound MIC for hospital methicillin-resistant Staphylococcus aureus 53/05 after 18 hrs by twofold serial microdilution method; type: functional
Procedure, shortened: (§3)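 Ratio of MICs for ciprofloxacin and test agent, each from twofold serial broth microdilution in Mueller-Hinton broth following CLSI guidelines. DMSO stock was diluted in sterile water to 0.125–512 µg/mL, with a final inoculum of 10^5 CFU/mL.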

Staphylococcus aureus [21] = assay: Ratio of ciprofloxacin MIC to compound MIC for hospital methicillin-resistant Staphylococcus aureus 54/05 after 18 hrs by twofold serial microdilution method; type: functional; procedure, shortened: as §3
Staphylococcus aureus [22] = assay: Ratio of ciprofloxacin MIC to compound MIC for hospital methicillin-resistant Staphylococcus aureus 80/05 after 18 hrs by twofold serial microdilution method; type: functional; procedure, shortened: as §3
Staphylococcus aureus [23] = assay: Ratio of ciprofloxacin MIC to compound MIC for hospital methicillin-resistant Staphylococcus aureus 81/05 after 18 hrs by twofold serial microdilution method; type: functional; procedure, shortened: as §3
[24] = test system: Staphylococcus epidermidis; assay: Ratio of ciprofloxacin MIC to compound MIC for hospital methicillin-resistant Staphylococcus epidermidis 23/04 after 18 hrs by twofold serial microdilution method; type: functional; procedure, shortened: as §3
[25] = test system: Staphylococcus epidermidis; assay: Ratio of ciprofloxacin MIC to compound MIC for hospital methicillin-resistant Staphylococcus epidermidis 31/04 after 18 hrs by twofold serial microdilution method; type: functional; procedure, shortened: as §3
[26] = test system: Staphylococcus epidermidis; assay: Ratio of ciprofloxacin MIC to compound MIC for hospital methicillin-resistant Staphylococcus epidermidis 62/04 after 18 hrs by twofold serial microdilution method; type: functional; procedure, shortened: as §3
[27] = test system: Mycobacterium tuberculosis; assay: Antimycobacterial activity against Mycobacterium tuberculosis H37Rv ATCC 25618; type: functional
Procedure, shortened: (§4)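 Classical test-tube successive-dilution method in Youmans' modification of Proskauer and Beck liquid medium with 10% bovine serum. Inoculum came from 14-day cultures. DMSO stock was 10 mg/mL, diluted geometrically in medium. Tubes were incubated at 37 °C. Concentrations tested were 3.1, 6.2, 12.5, 25, 50 and 100 µg/ml. MIC is the minimum concentration inhibiting growth relative to compound-free tubes.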

[28] = test system: Mycobacterium tuberculosis; assay: Antimycobacterial activity against drug-sensitive Mycobacterium tuberculosis Spec. 192; type: functional; procedure, shortened: as §4

Row | SMILES | CC50 [1] | EC50 [2] | EC50 [3] | CC50 [4] | EC50 (Yellow fever virus) | EC50 (Poliovirus 1) | EC50 (Human alphaherpesvirus 1) | zone of inhibition at 400 µg/disc (Staphylococcus aureus [5]) | zone of inhibition at 400 µg/disc (Staphylococcus aureus [6]) | zone of inhibition at 400 µg/disc (Bacillus cereus) | MIC (Staphylococcus aureus [10]) | MIC (Staphylococcus aureus [11]) | MIC [12] | MIC (Staphylococcus aureus [13]) | MIC (Staphylococcus aureus [14]) | MIC (Staphylococcus aureus [15]) | MIC (Staphylococcus aureus [16]) | MIC (Staphylococcus aureus [17]) | MIC (Staphylococcus aureus [18]) | MIC [19] | also measured
1 | Fc1cccc(NC(=S)Nc2cccc(C(F)(F)F)c2)c1 | 20 µM | > 20 µM | > 20 µM | 9.4 µM | > 9.4 µM | > 20 µM | > 20 µM | 22 mm | 20 mm | 18 mm | 4 µg/mL (≈ 12.7 µM) | 8 µg/mL (≈ 25.5 µM) | 8 µg/mL (≈ 25.5 µM) | 4 µg/mL (≈ 12.7 µM) | 8 µg/mL (≈ 25.5 µM) | 4 µg/mL (≈ 12.7 µM) | 8 µg/mL (≈ 25.5 µM) | 8 µg/mL (≈ 25.5 µM) | 8 µg/mL (≈ 25.5 µM) | 8 µg/mL (≈ 25.5 µM) | zone of inhibition at 400 µg/disc [7]: 19 mm; zone of inhibition at 400 µg/disc (Enterococcus hirae): 25 mm; zone of inhibition at 400 µg/disc (Micrococcus luteus [8]): 21 mm; zone of inhibition at 400 µg/disc (Micrococcus luteus [9]): 23 mm; Ratio (Staphylococcus aureus [20]): 128; Ratio (Staphylococcus aureus [21]): 128; Ratio (Staphylococcus aureus [22]): 128; Ratio (Staphylococcus aureus [23]): 128; Ratio [24]: 128; Ratio [25]: 128; Ratio [26]: 128; MIC [27]: 25 µg/mL (≈ 79.5 µM); MIC [28]: > 100 µg/mL
2 | FC(F)(F)c1cccc(NC(=S)Nc2ccc(Cl)cc2)c1 | 6.8 µM | > 11 µM | > 6.8 µM | 10 µM | > 10 µM | > 11 µM | > 11 µM | 12 mm | 13 mm | 12 mm | 8 µg/mL (≈ 24.2 µM) | 8 µg/mL (≈ 24.2 µM) | 4 µg/mL (≈ 12.1 µM) | 16 µg/mL (≈ 48.4 µM) | 16 µg/mL (≈ 48.4 µM) | 16 µg/mL (≈ 48.4 µM) | 16 µg/mL (≈ 48.4 µM) | 16 µg/mL (≈ 48.4 µM) | 8 µg/mL (≈ 24.2 µM) | 16 µg/mL (≈ 48.4 µM) | inhibition zone (IZ) [7]: inactive; inhibition zone (IZ) (Enterococcus hirae): inactive; inhibition zone (IZ) (Micrococcus luteus [8]): inactive; inhibition zone (IZ) (Micrococcus luteus [9]): inactive; Ratio (Staphylococcus aureus [20]): 128; Ratio (Staphylococcus aureus [21]): 128; Ratio (Staphylococcus aureus [22]): 128; Ratio (Staphylococcus aureus [23]): 128; Ratio [24]: 128; Ratio [25]: 128; Ratio [26]: 128; MIC [27]: > 100 µg/mL; MIC [28]: > 100 µg/mL
3 | FC(F)(F)c1cccc(NC(=S)Nc2cccc(Br)c2)c1 | 9.2 µM | > 14 µM | > 9.2 µM | 10 µM | > 10 µM | > 14 µM | > 14 µM | 28 mm | 29 mm | 24 mm | 1 µg/mL (≈ 2.67 µM) | 1 µg/mL (≈ 2.67 µM) | 2 µg/mL (≈ 5.33 µM) | 1 µg/mL (≈ 2.67 µM) | 0.5 µg/mL (≈ 1.33 µM) | 1 µg/mL (≈ 2.67 µM) | 0.5 µg/mL (≈ 1.33 µM) | 0.5 µg/mL (≈ 1.33 µM) | 0.25 µg/mL (≈ 0.666 µM) | 2 µg/mL (≈ 5.33 µM) | zone of inhibition at 400 µg/disc [7]: 29 mm; zone of inhibition at 400 µg/disc (Enterococcus hirae): 13 mm; zone of inhibition at 400 µg/disc (Micrococcus luteus [8]): 30 mm; zone of inhibition at 400 µg/disc (Micrococcus luteus [9]): 33 mm; Ratio (Staphylococcus aureus [20]): 128; Ratio (Staphylococcus aureus [21]): 128; Ratio (Staphylococcus aureus [22]): 128; Ratio (Staphylococcus aureus [23]): 128; Ratio [24]: 128; Ratio [25]: 128; Ratio [26]: 128; MIC [27]: 100 µg/mL (≈ 267 µM); MIC [28]: > 100 µg/mL

— ChEMBL document CHEMBL3616436, “Synthesis, cytotoxicity and antimicrobial activity of thiourea derivatives incorporating 3-(trifluoromethyl)phenyl moiety” (Eur J Med Chem, 2015)
